# SENP1 inh – SENP1 (human) catalytic domain inhibition | Q9P0U3 | recombinant SENP1 catalytic domain, CyPet-SUMO1-YPet FRET cleavage | inhibition, % at 10 µM | hit rate 0.21% among 360,000 | AID 624204;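 active = inhibition at least 30% at 10 µM, raw YFP signal under a set limit, fluorescence ratio 0.5 to 1.5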;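 note: 0% = enzyme with DMSO and 100% = no enzyme wells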
#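 Assay system: hSENP1 catalytic domain, recombinant. Amount: SENP1 enzyme, 20 pM final. Schedule: 50 min reaction, RT, dark. Technique: FRET, CFP and YFP emission. Control set: no-enzyme wells low, DMSO-plus-enzyme wells high control.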
# SENP6 inh – SENP6 protease inhibition. Recombinant SENP6 catalytic domain, aminoluciferin luminescence. hit rate 1.8% among 330,000. inhibition, % at 10 µM. Q9GZR1;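 active = inhibition above about 50% at the single tested dose, limit read from the data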;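 note: plate controls were DMSO wells with enzyme for no effect and DMSO wells lacking enzyme for full effect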
# SENP8 block-1 – inhibitors of human SENP8 protease; purified SENP8, Z-RLRGG-aminoluciferin cleavage, luminescence; inhibition, % at 10 µM; Q96LD8; hit rate 1.2% among 330,000; in the data active = inhibition above about 50%
# Target sequence (Q96LD8 whole entry, looked up): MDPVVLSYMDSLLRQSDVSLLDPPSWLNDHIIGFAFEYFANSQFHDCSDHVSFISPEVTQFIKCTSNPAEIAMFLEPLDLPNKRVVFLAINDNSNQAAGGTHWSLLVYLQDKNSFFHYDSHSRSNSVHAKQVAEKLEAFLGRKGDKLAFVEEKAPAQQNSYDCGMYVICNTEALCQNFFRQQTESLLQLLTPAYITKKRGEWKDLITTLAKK
# SENP7 inh – SENP7 protease inhibition; Q9BQF6; recombinant SENP7, Z-RLRGG-aminoluciferin luminescence, 40 min; inhibition, % at 5 µM; hit rate 1.5% among 330,000; AID 434973;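 active = inhibition above about 50% at the single test dose, limit read from the data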;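 note: plate controls were DMSO with enzyme for no effect and no enzyme buffer wells for full effect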
# SENP8 block-2 – SENP8 (human) protease inhibition | recombinant SENP8, Nedd8 substrate fluorescence | hit rate 0.64% among 360,000 | inhibition, % at 20 µM | AID 602440; in the data active = inhibition mostly above about 40%, no sharp cut-off; inactive = mostly below about 27%
# SENP8 conf – confirmation of human SENP8 protease inhibitors; shares compounds with SENP7 inh; Recombinant SENP8, Z-RLRGG-aminoluciferin luminescence, 60 min; inhibition, % at 12.5 µM; hit rate 40% among 6,200; AID 488912;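 active = mean inhibition across replicates above about 50%, limit read from the data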
# SENP6 conf – confirmation of human SENP6 protease inhibitors | shares compounds with SENP7 inh | recombinant SENP6, Z-RLRGG-aminoluciferin luminescence | inhibition, % at 12.5 µM | hit rate 58% among 6,200 | AID 488915
# SENP7 confirm – confirmation of human SENP7 protease inhibitors; recombinant SENP7, Z-RLRGG-aminoluciferin luminescence, 40 min; inhibition, % at 12.5 µM; AID 488917; hit rate 69% among 6,200; shares compounds with SENP7 inh
# Casp3 select – caspase-3 inhibition (SENP selectivity assay). inhibition, % at 12.5 µM. purified caspase-3, Z-DEVD-aminoluciferin luminescence, 60 min. hit rate 60% among 6,200. shares compounds with SENP7 inh;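 active = mean inhibition above about 50%, limit read from the data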;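 note: plate controls were enzyme with DMSO for no effect and wells without caspase-3 for full effect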
# Target sequence (P42574 28-227 limits assumed): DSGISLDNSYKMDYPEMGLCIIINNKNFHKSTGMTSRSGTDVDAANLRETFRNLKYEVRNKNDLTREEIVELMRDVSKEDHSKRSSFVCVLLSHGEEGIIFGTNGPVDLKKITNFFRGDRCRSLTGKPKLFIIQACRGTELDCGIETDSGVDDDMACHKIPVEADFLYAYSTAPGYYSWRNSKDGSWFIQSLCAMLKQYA
# SENP luc ctr – interferes with luciferase luminescence in SENP counter-screen. shares compounds with SENP7 inh. Pre-incubated SENP8/Z-RLRGG-aminoluciferin, luciferase luminescence interference. inhibition, % at 12.5 µM. hit rate 39% among 6,200;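 active = mean inhibition above about 50% when retested at one dose, limit read from the data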;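 note: plate controls were DMSO wells with completed reaction for no effect and substrate without enzyme for full effect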
# Active calls of the source: *; i = inactive; x = no result shown. In the library only some 2.5% were active in any assay of this set; here they are far more common.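 Rule for the calls, unless noted: active = mean inhibition above about 50% in the one-dose retest (limit read from the data); inactive = the rest.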
SMILES,SENP1 inh,SENP6 inh,SENP8 block-1,SENP7 inh,SENP8 block-2,SENP8 conf,SENP6 conf,SENP7 confirm,Casp3 select,SENP luc ctr
COc1ccc(NC(=O)c2cc(S(=O)(=O)N3CCCCC3)c[nH]2)cc1Cl,0.9,1.5,1.6,4.5,13.4,x,x,x,x,x
N/C(=N\N=C\c1cccc(O)c1)c1nonc1N,1.9,95.1*,94.6*,97.3*,18.4,97.1*,98.9*,102.4*,97.7*,94.0*
Cc1ccc(NCC(=O)c2ccccc2)cc1Cl,3.2,27.3,2.2,-3.9,22.7,x,x,x,x,x
O=C(Nc1nnc(S(=O)(=O)N2CCCC2)s1)c1cccc([N+](=O)[O-])c1,2.3,51.9*,33.9,19.7,1.6,10.1,30.1,5.5,25.8,2.4
Oc1ccccc1-c1cc(-c2ccccc2Cl)[nH]n1,3.4,93.5*,95.5*,94.6*,6.2,98.0*,98.8*,102.3*,85.0*,94.6*
COC(=O)c1ccccc1NC(=O)CNC(=O)c1ccc(OC)c(OC)c1,-0.2,0.2,6.8,0.4,19.4,x,x,x,x,x
CCOC(=O)c1csc(-c2sccc2Br)n1,0.6,94.5*,94.2*,97.9*,23.2,96.4*,97.6*,102.3*,96.8*,92.9*
Cc1ccc(N2C(=O)c3ccccc3C2=O)cc1,0.8,2.6,-2.8,-11.3,15.5,x,x,x,x,x
Cc1nnc(N/N=C/c2cc([N+](=O)[O-])c(N3CCC(C)CC3)cc2N2CCC(C)CC2)n1N,0.3,16.9,-3.0,4.5,33.7,x,x,x,x,x
Cc1cc(C(=O)Nc2ccc(C(=O)O)cc2)c(C)o1,-0.4,80.4*,68.4*,73.7*,6.9,-6.0,61.3*,87.7*,91.3*,65.0*
CC(C)C(=O)Nc1nnc(CSCc2ccccc2F)s1,-2.7,-18.3,-10.8,-10.8,2.5,x,x,x,x,x
Cc1ccc(CSc2ccc(-c3cccs3)nn2)cc1,0.1,25.3,7.8,69.0*,15.7,11.6,11.8,6.5,12.9,5.7
Cc1cc(C(=O)Nc2cccc(C(=O)O)c2)c(C)o1,0.4,89.8*,68.4*,83.8*,13.4,-7.9,80.9*,97.8*,49.3,88.3*
O=C(Nc1cccc(Oc2ccc(C(=O)O)c(C(=O)O)c2)c1)c1ccc(-c2ccccc2)cc1,3.2,71.7*,44.0,2.3,6.6,51.2*,39.3,64.3*,50.5*,68.2*
CCOC(=O)c1nn(-c2ccc(C)cc2)c(=O)c2c(N)scc12,0.1,21.6,3.0,8.3,13.8,x,x,x,x,x
COc1ccc(NCc2nc3ccccc3n2C)cc1,-0.4,68.1*,33.3,45.4,12.4,65.2*,63.5*,84.7*,86.6*,70.5*
COC(=O)c1ccc2nc(-c3cccc(N)c3)cn2c1,-2.8,23.5,42.3,65.6*,-14.6,59.9*,61.5*,86.3*,86.1*,68.7*
COC1=C(Nc2ccccc2)C(=O)c2ccccc2C1=O,1.6,23.6,5.7,20.7,-75.2,x,x,x,x,x
Cc1ccc2nc(Cl)c(/C=N/n3c(C)nnc3C)cc2c1,-7.3,-3.1,-3.2,-11.7,-82.3,x,x,x,x,x
COc1ccc(CNc2nc3ccccc3n2C(C)C)c(O)c1,0.4,10.3,-1.4,3.0,34.6,x,x,x,x,x
Cc1ccc2nc(SCC(=O)N3CCC(Cc4ccccc4)CC3)nc(=O)n2c1,2.0,-7.2,-9.0,-3.8,i,x,x,x,x,x
C/C(=N/OC(=O)c1ccc(C(F)(F)F)cc1)c1oc(C)nc1C,3.0,83.7*,71.6*,91.3*,20.1,77.5*,79.4*,97.2*,85.8*,56.8*
CCNC(=S)NNC(=O)c1cc(-c2ccccc2C)nc2ccccc12,-3.1,-3.4,5.3,0.9,-152.1,x,x,x,x,x

# Source: PubChem BioAssay
